Experimental data as given in ChEMBL document CHEMBL5120856, “New salicylic acid derivatives, double inhibitors of glycolate oxidase and lactate dehydrogenase, as effective agents decreasing oxalate production” (Eur J Med Chem, 2022).
Calls of active or inactive are those of the source. No cut-off for these calls is given here.

What was measured:
2-Hydroxyacid oxidase 1 = biological target: T1, 2-Hydroxyacid oxidase 1 (Homo sapiens, UniProt Q9UJM8); assay: Inhibition of N-terminal His-tagged human recombinant glycolate oxidase expressed in Escherichia coli BL21 (DE3) cells using glycolate as substrate preincubated for 10 mins followed by substrate addition and measured after 10 mins by Amplex red and horseradish peroxidase based fluorescence assay
T1 sequence (Q9UJM8 whole entry): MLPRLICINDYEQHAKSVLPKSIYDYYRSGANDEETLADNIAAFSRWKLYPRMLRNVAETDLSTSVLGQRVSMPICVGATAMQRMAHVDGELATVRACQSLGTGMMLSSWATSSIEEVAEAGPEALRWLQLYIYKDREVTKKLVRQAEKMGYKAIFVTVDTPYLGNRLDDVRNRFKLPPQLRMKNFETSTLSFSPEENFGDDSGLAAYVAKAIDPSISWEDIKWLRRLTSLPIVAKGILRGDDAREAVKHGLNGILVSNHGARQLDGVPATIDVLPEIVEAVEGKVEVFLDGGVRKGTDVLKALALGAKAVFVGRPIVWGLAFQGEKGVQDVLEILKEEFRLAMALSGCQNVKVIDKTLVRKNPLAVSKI

[1] = biological target: T2, 2-Hydroxyacid oxidase 1 (Homo sapiens) (UniProt Q9UJM8); assay: Reversible inhibition of N-terminal His-tagged human recombinant glycolate oxidase expressed in Escherichia coli BL21 (DE3) cells assessed as enzyme recovery using glycolate as substrate at 10 times of IC50 concentration preincubated for 30 mins followed by substrate addition and measured every 60 sec for 15 mins by jump-dilution based Amplex red and horseradish peroxidase fluorescence assay; settings: time 45.0 min
T2 sequence (whole entry): T1 sequence (Q9UJM8 whole entry)

Hepatocyte [2] = assay: Cytotoxicity against hyperoxaluric-primary hepatocyte isolated from Hoga1-knockdown PH3 C57BL/6 mouse assessed as cell death at 10 uM by MTS assay; assay type: toxicity, cell-based; settings: hepatocytes, Hoga1-knockdown PH3, 10 µM
Summary of the method: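 Primary hepatocytes from Agxt1-/- (PH1, 5 mM glycolate), Grhpr-/- (PH2, 10 mM glycolate) or Hoga1-/- (PH3, 10 mM hydroxyproline) mice, incubated with inhibitor at 10 μM; viability followed through the oxalate assay by MTS tetrazolium method.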

Hepatocyte [3] = assay: Inhibition of GO/LDHA in hyperoxaluric-primary hepatocyte isolated from Agxt1 knockdown PH1 C57BL/6 mouse assessed as relative oxalate output at 10 uM measured at 24 hrs in the presence of glycolate relative to control; assay type: cell-based
Summary of the method: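 Agxt1-/- mouse primary hepatocytes cultured with 5 mM glycolate, inhibitor at 10 μM; extracellular oxalate measured by colorimetric kit 24 and 48 h after inhibitor addition; relative oxalate = oxalate with inhibitor over oxalate without inhibitor; negative values mean below detection limit; mean of three/four replicates ± SD.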

Hepatocyte [4] = assay: Inhibition of GO/LDHA in hyperoxaluric-primary hepatocyte isolated from Hoga1-knockdown PH3 C57BL/6 mouse assessed as relative oxalate output at 10 uM measured at 24 hrs in the presence of hydroxyproline relative to control; assay type: cell-based
Summary of the method: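 Hoga1-/- mouse primary hepatocytes challenged with 10 mM hydroxyproline, inhibitor 10 μM; extracellular oxalate measured by colorimetric kit 24 and 48 h after dosing, given as ratio to oxalate without inhibitor; negative values are below detection limit; mean of three/four replicates ± SD.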

[5] = biological target: L-lactate dehydrogenase A chain (Homo sapiens, UniProt P00338); assay: Inhibition of human recombinant LDHA using pyruvate as substrate preincubated for 10 mins followed by substrate addition and measured every 60 sec for 10 mins in the presence of NADH by fluorescence assay
HEK293 = assay: Cytotoxicity against HEK293 cells assessed as reduction in cell viability upto 50 uM measured after 48 hrs by MTT assay; assay type: toxicity, cell-based; settings: human, hek293, 48 h
[6] = biological target: T3, L-lactate dehydrogenase B chain (Homo sapiens, UniProt P07195); assay: Non-competitive inhibition of human recombinant LDHB assessed as inhibition constant using varying concentration of pyruvate as substrate preincubated for 10 mins followed by substrate addition and measured every 60 sec for 10 mins in the presence of NADH by fluorescence assay
T3 sequence (P07195 whole entry): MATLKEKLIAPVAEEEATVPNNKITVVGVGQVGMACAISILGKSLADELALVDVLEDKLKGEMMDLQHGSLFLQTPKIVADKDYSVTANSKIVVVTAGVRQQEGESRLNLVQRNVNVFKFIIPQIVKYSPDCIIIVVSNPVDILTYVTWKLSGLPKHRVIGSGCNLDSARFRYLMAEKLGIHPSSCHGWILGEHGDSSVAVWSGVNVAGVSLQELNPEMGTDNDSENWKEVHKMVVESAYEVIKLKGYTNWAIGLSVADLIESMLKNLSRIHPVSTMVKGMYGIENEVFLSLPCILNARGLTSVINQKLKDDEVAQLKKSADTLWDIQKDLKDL

[7] = biological target: T3, L-lactate dehydrogenase B chain; assay: Inhibition of human recombinant LDHB using pyruvate as substrate preincubated for 10 mins followed by substrate addition and measured every 60 sec for 10 mins in the presence of NADH by fluorescence assay

- IC50 (2-Hydroxyacid oxidase 1): 1500 nM
- inhibition [1]: Active
- IC50 [5]: 400 nM
- Ki [6]: 700 nM
- IC50 [7]: 200 nM
SMILES: N.N.O=C(O)c1cc(-c2ccc(CN(Cc3ccccc3)Cc3ccc(-c4ccc(O)c(C(=O)O)c4)o3)o2)ccc1O
- Activity (Hepatocyte [2]): Non-Toxic
- fold change (FC) (Hepatocyte [3]): 0.66
- fold change (FC) (Hepatocyte [4]): 0.41
- Activity (HEK293): Non-Toxic
